Experimental data from ChEMBL document CHEMBL5346963, “Innovative Strategy toward Mutant CFTR Rescue in Cystic Fibrosis: Design and Synthesis of Thiadiazole Inhibitors of the E3 Ligase RNF5” (J Med Chem, 2023).
One block for each molecule: values may come before it. Calls of active or inactive are those of the source. Unless noted, the calls are words filed in the database; no cut-off is given here.

Key:
CFBE41o- [1] = assay: Induction of autophagy in human CFBE41o- cells harbouring CFTR F508del mutant assessed as increase in number of autophagic vacuoles at 2 uM incubated for 3 hrs by confocal microscopy based analysis; format: functional, cell-based
How it was run: (§1)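 CFBE41o– F508del/HS-YFP cells (50,000/well) were treated 24 h with compound (5 μM), VX-809 (1 μM) or DMSO. SAR405 (2 μM) and torin1 (20 nM) were added near the end of incubation. Cells were then loaded with 50 μM MDC in PBS for 10 min at 37 °C, washed, and imaged. MDC spot number was normalized to control. n = 3; ANOVA with Dunnett test.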

[2] = test system: Cystic fibrosis transmembrane conductance regulator (Homo sapiens), P13569 [F508del]; assay: Corrector activity at CFTR F508del mutant in human CFBE41o- cells assessed as decrease in accumulation of ubiquitylated CFTR at 3 uM incubated for 24 hrs in presence of VX-661 by Western blot analysis; format: cell-based
How it was run: (§2)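 Confluent CFBE41o– F508del cells were treated 24 h, with MG-132 (10 μM) or DMSO in the last 4 h. Lysate (600 μg protein) was immunoprecipitated with rabbit anti-CFTR (2 μg, 1 h RT) and protein A/G beads, then eluted reducing. Samples ran on 4–15% gradient SDS-PAGE and were western blotted. Bands were read by chemiluminescence, with densitometry of ubiquitylated CFTR.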

[3] = test system: Cystic fibrosis transmembrane conductance regulator (Homo sapiens), P13569 [F508del]; assay: Corrector activity at CFTR F508del mutant in human CFBE41o- cells assessed as rescue of CFTR mutant at 3 uM incubated for 24 hrs in presence of VX-661 by Western blot analysis; format: cell-based
CFBE41o- [4] = assay: Antiproliferative activity against human CFBE41o- cells harbouring CFTR F508del mutant/HS-YFP at 5 uM incubated for 48 hrs; format: toxicity, cell-based
How it was run: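 Cells plated at 5000/well and treated after 6 h with compound (5 μM) or DMSO. Cell-covered area was followed by the YFP signal over 48 h on a high-content imager. Means ± SEM, n = 6. Three independent experiments; ANOVA with Dunnett test.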

[5] = test system: Cystic fibrosis transmembrane conductance regulator (Homo sapiens), P13569 [F508del]; assay: Corrector activity at CFTR F508del mutant in human CFBE41o- cells assessed as increase in CFTR mutant activity at 5 uM in presence of VX-809 incubated for 24 hrs; format: cell-based
How it was run: (§3)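 CFBE41o– cells stably expressing F508del-CFTR and HS-YFP were treated 24 h after seeding; DMSO and VX-809 (1 μM) served as controls. Cells were stimulated 25 min with forskolin (20 μM) plus VX-770 (1 μM). YFP was read for 2 s before and 12 s after iodide injection. Initial slope came from an exponential fit of the final 11 s. Three independent experiments.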

[6] = Aggregation property of the compound in PBS buffer at pH 7.5 by 1D 1H-NMR analysis; format: physicochemical
How it was run: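 Solubility by 1H 1D NMR and aggregation by WaterLOGSY at 298 K in PBS pH 7.5 with 1 μM ZnCl2, 1 mM DTT, 10% D2O, 1% DMSO-d6. Theoretical concentrations 20, 50 and 100 μM, with 200 μM 4-trifluoromethyl benzoic acid as internal reference. WaterLOGSY: mixing time 1.7 s, relaxation delay 2 s, 256 scans.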

[7] = molecular target: Cystic fibrosis transmembrane conductance regulator (Homo sapiens, UniProt P13569, F508DEL); assay: Corrector activity at CFTR F508del mutant in human CFBE41o- cells incubated for 25 mins by microplate reader based analysis; format: cell-based; how it was run: as §3
[8] = test system: Cystic fibrosis transmembrane conductance regulator (Homo sapiens), P13569 [F508del]; assay: Corrector activity at CFTR F508del mutant in human CFBE41o- cells assessed as increase in CFTR mutant activity at 5 uM in presence of VX-445 incubated for 24 hrs; format: cell-based; how it was run: as §3
CFBE41o- [9] = assay: Induction of autophagy in human CFBE41o- cells harbouring CFTR F508del mutant assessed as increase in number of autophagic vacuoles at 5 uM incubated for 24 hrs by confocal microscopy based analysis; format: functional, cell-based; how it was run: as §1
CFBE41o- [10] = assay: Induction of apoptosis in human CFBE41o- cells assessed as increase in apoptosis at 1 uM incubated for 24 hrs by Hoechst 33342 and propidium iodide staining based analysis; format: toxicity, cell-based
How it was run: (§4)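 Cells were plated at 10,000/well and treated after 6 h with compound (5, 20, 100 μM), VX-809 (1 μM), MG132 (50 μM) or DMSO for 24 h. Hoechst 33342 counted total nuclei and propidium iodide counted apoptotic nuclei, by high-content imaging. Means ± SEM; ANOVA with Dunnett test.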

CFBE41o- [11] = assay: Induction of apoptosis in human CFBE41o- cells assessed as increase in apoptosis at 100 uM incubated for 24 hrs by Hoechst 33342 and propidium iodide staining based analysis; format: toxicity, cell-based; how it was run: as §4
[12] = test system: Cystic fibrosis transmembrane conductance regulator (Homo sapiens), P13569 [F508del]; assay: Corrector activity at CFTR F508del mutant in human CFBE41o- cells assessed as decrease in accumulation of ubiquitylated CFTR at 10 uM incubated for 24 hrs in presence of VX-445 by Western blot analysis; format: cell-based; how it was run: as §2
[13] = test system: Cystic fibrosis transmembrane conductance regulator (Homo sapiens), P13569 [F508del]; assay: Corrector activity at CFTR F508del mutant in human CFBE41o- cells assessed as rescue of CFTR mutant at 10 uM incubated for 24 hrs in presence of VX-445 by Western blot analysis; format: cell-based
[14] = test system: Cystic fibrosis transmembrane conductance regulator (Homo sapiens), P13569 [F508del]; assay: Corrector activity at CFTR F508del mutant in human CFBE41o- cells assessed as appearance of CFTR mutant forms at 10 uM incubated for 4 hrs by Western blot analysis; format: cell-based
[15] = test system: Cystic fibrosis transmembrane conductance regulator (Homo sapiens), P13569 [F508del]; assay: Corrector activity at CFTR F508del mutant in human CFBE41o- cells assessed as decrease in accumulation of ubiquitylated CFTR at 10 uM incubated for 4 hrs in presence of MG-132 by Western blot analysis; format: cell-based; how it was run: as §2
[16] = molecular target: E3 ubiquitin-protein ligase RNF5 (Homo sapiens) (UniProt Q99942); assay: Binding affinity to recombinant human RNF5 (1 to 117 residues) expressed in Escherichia coli BL21(DE3) at 50 uM by Microscale thermophoresis analysis
How it was run: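 Human RNF5 aa 1–117 was expressed GST-tagged in E. coli BL21(DE3) with 0.2 mM IPTG for 5 h at 37 °C. It was purified on glutathione resin, TEV-cleaved, and RED-NHS labelled (5 nM). Binding check was run in PBS with 0.05% Tween-20, 0.1% PEG-8000 and 1 μM ZnCl2, ± 1 mM DTT, at ≤5% DMSO. Medium MST power, 20% excitation.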

Chain of Cystic fibrosis transmembrane conductance regulator (Homo sapiens), P13569 [F508del] (P13569 as listed by the source): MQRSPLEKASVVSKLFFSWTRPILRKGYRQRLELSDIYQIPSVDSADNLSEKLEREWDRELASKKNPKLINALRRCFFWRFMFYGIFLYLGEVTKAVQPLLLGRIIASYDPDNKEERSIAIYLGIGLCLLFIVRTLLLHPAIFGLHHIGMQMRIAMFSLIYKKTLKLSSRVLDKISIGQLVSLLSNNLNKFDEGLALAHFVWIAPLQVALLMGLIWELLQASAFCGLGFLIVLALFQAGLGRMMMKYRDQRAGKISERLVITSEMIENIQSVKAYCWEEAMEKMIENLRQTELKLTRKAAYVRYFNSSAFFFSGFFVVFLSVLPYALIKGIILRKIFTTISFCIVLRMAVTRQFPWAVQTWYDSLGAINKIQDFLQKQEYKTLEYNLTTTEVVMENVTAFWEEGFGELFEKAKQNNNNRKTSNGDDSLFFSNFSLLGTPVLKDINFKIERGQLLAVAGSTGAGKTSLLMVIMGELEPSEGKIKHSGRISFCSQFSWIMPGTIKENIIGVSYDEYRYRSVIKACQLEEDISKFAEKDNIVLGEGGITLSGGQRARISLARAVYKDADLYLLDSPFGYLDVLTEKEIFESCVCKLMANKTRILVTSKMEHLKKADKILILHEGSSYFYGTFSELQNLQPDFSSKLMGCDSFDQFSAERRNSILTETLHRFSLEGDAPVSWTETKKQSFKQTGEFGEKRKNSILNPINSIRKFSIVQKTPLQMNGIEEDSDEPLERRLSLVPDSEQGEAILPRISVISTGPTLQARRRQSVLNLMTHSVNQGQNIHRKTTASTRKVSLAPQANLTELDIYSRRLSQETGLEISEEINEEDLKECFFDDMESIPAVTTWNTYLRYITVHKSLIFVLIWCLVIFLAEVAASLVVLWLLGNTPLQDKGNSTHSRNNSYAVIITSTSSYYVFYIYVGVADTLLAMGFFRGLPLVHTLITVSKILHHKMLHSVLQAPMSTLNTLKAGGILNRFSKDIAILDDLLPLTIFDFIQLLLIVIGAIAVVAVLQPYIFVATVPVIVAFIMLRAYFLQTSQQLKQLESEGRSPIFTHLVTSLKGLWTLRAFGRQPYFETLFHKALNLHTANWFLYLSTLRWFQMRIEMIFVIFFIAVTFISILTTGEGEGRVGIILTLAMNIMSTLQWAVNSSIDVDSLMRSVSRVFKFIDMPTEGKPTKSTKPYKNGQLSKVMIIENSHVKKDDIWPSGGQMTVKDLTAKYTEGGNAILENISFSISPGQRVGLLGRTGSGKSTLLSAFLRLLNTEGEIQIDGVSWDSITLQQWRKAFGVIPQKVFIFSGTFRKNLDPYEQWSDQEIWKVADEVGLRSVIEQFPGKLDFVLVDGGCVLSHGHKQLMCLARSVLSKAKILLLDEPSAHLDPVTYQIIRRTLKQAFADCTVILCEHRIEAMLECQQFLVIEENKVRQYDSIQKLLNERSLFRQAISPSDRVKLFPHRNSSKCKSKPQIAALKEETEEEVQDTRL
Chain of Cystic fibrosis transmembrane conductance regulator (P13569 as listed by the source): as above
Chain of E3 ubiquitin-protein ligase RNF5 (Homo sapiens) (Q99942 whole entry, the tested form may be a part): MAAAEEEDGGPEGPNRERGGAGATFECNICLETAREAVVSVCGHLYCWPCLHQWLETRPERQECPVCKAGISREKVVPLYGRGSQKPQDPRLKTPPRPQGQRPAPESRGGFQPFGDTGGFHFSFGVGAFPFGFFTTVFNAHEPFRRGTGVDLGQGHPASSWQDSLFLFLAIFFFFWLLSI

SMILES: C[C@@H]1COCCN1c1cc(=O)n2c(n1)N(Cc1cncc(Cl)c1)[C@H](C(F)(F)F)CC2
Activity (CFBE41o- [1]): inactive

SMILES: Cc1ccc(Cn2c(C)ns/c2=N\C(=N\c2ccccc2)c2ccccc2)cc1
Activity (CFBE41o- [4]): Non-Toxic

SMILES: CCOc1cccc(Cn2c(C)ns/c2=N\C(=N\c2ccccc2)c2ccccc2)c1
Activity (CFBE41o- [4]): Non-Toxic

SMILES: Cc1ns/c(=N\C(=N\c2ccccc2)c2ccccc2)n1Cc1ccc(Br)cc1
Activity (CFBE41o- [4]): Non-Toxic
Activity (CFBE41o- [9]): Active

SMILES: Cc1ccc(NC(=O)C2(c3ccc4c(c3)OC(F)(F)O4)CC2)nc1-c1cccc(C(=O)O)c1 [LUMACAFTOR]
Activity (CFBE41o- [4]): Non-Toxic
Activity (CFBE41o- [10]): Toxic

SMILES: CNc1cccc(Cn2c(C)ns/c2=N\C(=N\c2ccccc2)c2ccccc2)c1
Activity (CFBE41o- [4]): Non-Toxic
Activity (CFBE41o- [9]): Active

SMILES: Cc1ns/c(=N\C(=N\c2ccccc2)c2ccccc2)n1Cc1ccc(F)cc1
Activity (CFBE41o- [4]): Non-Toxic
Activity (CFBE41o- [9]): inactive

Further lines, with some results ahead:

Activity [2]: Active
Activity [3]: Active
SMILES: Cc1nn(C)cc1S(=O)(=O)NC(=O)c1ccc(-n2ccc(OCC(C)(C)C(F)(F)F)n2)nc1N1C[C@@H](C)CC1(C)C

Activity [5]: Active
Activity [6]: Not Active
EC50 [7]: 2.6 µM
Activity [8]: Active
SMILES: Cc1ns/c(=N\C(=N\c2ccccc2)c2ccccc2)n1Cc1ccccc1
Activity (CFBE41o- [4]): Non-Toxic
Activity (CFBE41o- [9]): Active

Activity [6]: Not Active
SMILES: Cc1ns/c(=N\C(=N\c2ccccc2)c2ccccc2)n1-c1ccccc1
Activity (CFBE41o- [11]): Toxic
Activity (CFBE41o- [4]): Non-Toxic
Activity (CFBE41o- [9]): inactive

Activity [6]: Not Active
SMILES: Cc1ns/c(=N\C(=N\c2ccccc2)c2ccccc2)n1Cc1ccccc1N
Activity (CFBE41o- [11]): Toxic
Activity (CFBE41o- [4]): Non-Toxic

Activity [12]: Active
Activity [13]: Active
SMILES: CC(C)(CO)c1cc2cc(NC(=O)C3(c4ccc5c(c4)OC(F)(F)O5)CC3)c(F)cc2n1C[C@@H](O)CO

Activity [14]: Active
Activity [15]: inactive
SMILES: CC(C)C[C@@H](C=O)NC(=O)[C@H](CC(C)C)NC(=O)[C@H](CC(C)C)NC(=O)OCc1ccccc1

Activity [6]: Not Active
Activity [16]: Active
SMILES: Cc1ns/c(=N\C(=N\c2ccccc2)c2ccccc2)n1Cc1ccc(C(=O)O)cc1
